Source: ChEMBL document CHEMBL1250448, “Inhibitor hijacking of Akt activation” (Nat Chem Biol, 2009)

test system: Serine/threonine-protein kinase B-raf (Homo sapiens), P15056 [V600E]; experiment: Inhibition of BRAF V599E mutant at 1 uM in presence of 100 uM ATP by Select Screen kinase assay relative to untreated control
Outline: (§1)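 Single-point screen at 1 μM against a panel of 220 purified kinases, run by Invitrogen staff as a SelectScreen profiling service. Read-out is percent inhibition of kinase activity.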

Sequence of Serine/threonine-protein kinase B-raf (Homo sapiens), P15056 [V600E] (P15056 whole entry V600E): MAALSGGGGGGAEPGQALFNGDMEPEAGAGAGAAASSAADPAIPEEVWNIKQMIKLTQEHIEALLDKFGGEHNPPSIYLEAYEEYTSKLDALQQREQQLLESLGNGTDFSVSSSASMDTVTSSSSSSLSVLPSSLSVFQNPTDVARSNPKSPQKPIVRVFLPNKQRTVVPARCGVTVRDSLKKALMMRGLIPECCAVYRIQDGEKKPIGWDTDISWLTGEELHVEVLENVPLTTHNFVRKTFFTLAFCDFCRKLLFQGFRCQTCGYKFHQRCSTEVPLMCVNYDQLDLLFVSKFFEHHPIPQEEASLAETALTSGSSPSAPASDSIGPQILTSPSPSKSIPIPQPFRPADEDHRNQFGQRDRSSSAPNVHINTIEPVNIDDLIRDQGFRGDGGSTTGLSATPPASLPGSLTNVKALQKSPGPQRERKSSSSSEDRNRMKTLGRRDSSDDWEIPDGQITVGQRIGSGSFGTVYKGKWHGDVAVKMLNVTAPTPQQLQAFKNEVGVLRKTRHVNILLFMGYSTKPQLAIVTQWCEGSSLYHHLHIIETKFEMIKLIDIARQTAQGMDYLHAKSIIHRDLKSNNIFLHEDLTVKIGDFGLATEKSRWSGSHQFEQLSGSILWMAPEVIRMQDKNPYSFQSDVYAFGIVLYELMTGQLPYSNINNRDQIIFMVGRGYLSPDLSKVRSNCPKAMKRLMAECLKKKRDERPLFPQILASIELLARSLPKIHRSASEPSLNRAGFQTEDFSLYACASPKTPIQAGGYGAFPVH

Compound	inhibition
COc1ccccc1N1CCN(c2ncnc3[nH]nc(Br)c23)CC1	9%
O=C(NCCCNc1nc(Nc2cccc(NC(=O)N3CCCC3)c2)ncc1I)c1cccs1	52%
Cc1n[nH]c2ccc(-c3cncc(OC[C@@H](N)Cc4c[nH]c5ccccc45)c3)cc12	45%

target: T1, Ephrin type-B receptor 1 (Homo sapiens) (UniProt P54762); experiment: Inhibition of EPHB1 at 1 uM in presence of 10 uM ATP by Select Screen kinase assay relative to untreated control; outline: as §1
T1 sequence (whole entry): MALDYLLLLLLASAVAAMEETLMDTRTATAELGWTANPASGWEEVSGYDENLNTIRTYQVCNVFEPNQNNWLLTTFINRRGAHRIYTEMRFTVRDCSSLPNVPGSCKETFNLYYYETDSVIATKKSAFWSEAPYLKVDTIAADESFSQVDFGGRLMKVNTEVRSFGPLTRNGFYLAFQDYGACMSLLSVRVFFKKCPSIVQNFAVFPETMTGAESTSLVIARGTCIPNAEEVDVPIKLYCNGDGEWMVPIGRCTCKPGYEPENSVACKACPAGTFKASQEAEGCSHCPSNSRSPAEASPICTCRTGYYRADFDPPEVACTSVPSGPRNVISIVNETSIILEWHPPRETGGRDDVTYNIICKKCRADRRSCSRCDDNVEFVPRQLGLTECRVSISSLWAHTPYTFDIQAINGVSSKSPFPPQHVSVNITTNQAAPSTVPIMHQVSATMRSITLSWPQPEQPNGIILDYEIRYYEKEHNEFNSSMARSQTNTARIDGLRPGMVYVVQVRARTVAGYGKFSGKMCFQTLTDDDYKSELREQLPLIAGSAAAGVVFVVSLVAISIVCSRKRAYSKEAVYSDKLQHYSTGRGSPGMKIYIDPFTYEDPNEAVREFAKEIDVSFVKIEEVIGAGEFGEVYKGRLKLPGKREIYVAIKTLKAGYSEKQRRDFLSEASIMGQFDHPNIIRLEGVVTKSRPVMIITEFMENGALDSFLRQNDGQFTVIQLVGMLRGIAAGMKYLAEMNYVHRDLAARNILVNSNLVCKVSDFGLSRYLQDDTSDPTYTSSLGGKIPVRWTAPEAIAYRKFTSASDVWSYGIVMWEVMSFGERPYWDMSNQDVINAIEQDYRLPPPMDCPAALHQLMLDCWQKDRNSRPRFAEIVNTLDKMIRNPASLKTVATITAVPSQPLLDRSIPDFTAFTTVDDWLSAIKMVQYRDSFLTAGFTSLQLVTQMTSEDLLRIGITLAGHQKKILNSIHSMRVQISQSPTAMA

Compound	inhibition
COc1ccccc1N1CCN(c2ncnc3[nH]nc(Br)c23)CC1	11%
O=C(NCCCNc1nc(Nc2cccc(NC(=O)N3CCCC3)c2)ncc1I)c1cccs1	16%
Cc1n[nH]c2ccc(-c3cncc(OC[C@@H](N)Cc4c[nH]c5ccccc45)c3)cc12	1%

target: ALK tyrosine kinase receptor (Homo sapiens) (UniProt Q9UM73); experiment: Inhibition of ALK at 1 uM in presence of 10 uM ATP by Select Screen kinase assay relative to untreated control; outline: as §1
Sequence (Q9UM73 19-1620 limits assumed): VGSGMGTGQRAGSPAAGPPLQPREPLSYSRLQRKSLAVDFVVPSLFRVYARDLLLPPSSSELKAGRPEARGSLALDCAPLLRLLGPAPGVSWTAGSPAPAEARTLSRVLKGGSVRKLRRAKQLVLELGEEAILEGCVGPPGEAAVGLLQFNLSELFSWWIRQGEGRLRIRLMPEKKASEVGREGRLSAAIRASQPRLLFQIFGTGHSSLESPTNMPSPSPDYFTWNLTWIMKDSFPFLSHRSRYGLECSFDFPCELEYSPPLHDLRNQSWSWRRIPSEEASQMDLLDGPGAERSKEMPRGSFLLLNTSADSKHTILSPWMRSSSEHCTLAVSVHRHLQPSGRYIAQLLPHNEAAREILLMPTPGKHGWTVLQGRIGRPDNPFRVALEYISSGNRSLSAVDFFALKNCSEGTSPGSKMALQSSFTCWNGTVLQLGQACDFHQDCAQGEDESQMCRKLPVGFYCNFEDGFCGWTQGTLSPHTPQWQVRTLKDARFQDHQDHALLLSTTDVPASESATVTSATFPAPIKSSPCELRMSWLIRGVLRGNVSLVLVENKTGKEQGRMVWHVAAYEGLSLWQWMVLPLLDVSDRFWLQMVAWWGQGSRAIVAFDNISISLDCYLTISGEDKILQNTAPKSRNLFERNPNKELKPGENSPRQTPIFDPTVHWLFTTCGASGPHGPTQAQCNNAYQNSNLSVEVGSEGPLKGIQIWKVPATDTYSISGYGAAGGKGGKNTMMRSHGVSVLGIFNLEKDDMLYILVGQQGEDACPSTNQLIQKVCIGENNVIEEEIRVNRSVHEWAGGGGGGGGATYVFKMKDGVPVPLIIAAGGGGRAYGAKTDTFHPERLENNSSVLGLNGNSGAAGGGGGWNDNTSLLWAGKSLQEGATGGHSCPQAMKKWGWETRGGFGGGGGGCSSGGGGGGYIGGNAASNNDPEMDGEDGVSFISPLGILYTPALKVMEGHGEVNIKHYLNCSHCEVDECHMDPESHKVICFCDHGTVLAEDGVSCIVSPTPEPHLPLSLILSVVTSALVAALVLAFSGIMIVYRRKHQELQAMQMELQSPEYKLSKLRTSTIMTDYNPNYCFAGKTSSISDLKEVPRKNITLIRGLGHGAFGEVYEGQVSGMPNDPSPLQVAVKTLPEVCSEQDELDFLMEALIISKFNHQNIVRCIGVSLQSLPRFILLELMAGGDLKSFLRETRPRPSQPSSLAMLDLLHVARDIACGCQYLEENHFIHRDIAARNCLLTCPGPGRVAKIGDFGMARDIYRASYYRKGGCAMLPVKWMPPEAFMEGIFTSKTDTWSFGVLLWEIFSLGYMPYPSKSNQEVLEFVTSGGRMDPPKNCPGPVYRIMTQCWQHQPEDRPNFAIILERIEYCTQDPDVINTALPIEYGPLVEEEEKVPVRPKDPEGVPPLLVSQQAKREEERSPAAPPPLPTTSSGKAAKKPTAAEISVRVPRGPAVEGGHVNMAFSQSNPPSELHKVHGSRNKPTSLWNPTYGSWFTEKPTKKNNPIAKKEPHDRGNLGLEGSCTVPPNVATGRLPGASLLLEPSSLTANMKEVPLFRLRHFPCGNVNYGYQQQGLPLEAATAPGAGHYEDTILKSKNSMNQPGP

Compound	inhibition
COc1ccccc1N1CCN(c2ncnc3[nH]nc(Br)c23)CC1	10%
O=C(NCCCNc1nc(Nc2cccc(NC(=O)N3CCCC3)c2)ncc1I)c1cccs1	9%
Cc1n[nH]c2ccc(-c3cncc(OC[C@@H](N)Cc4c[nH]c5ccccc45)c3)cc12	17%

target: G protein-coupled receptor kinase 4 (Homo sapiens) (UniProt P32298); experiment: Inhibition of GRK4 at 1 uM in presence of 10 uM ATP by Select Screen kinase assay relative to untreated control
Sequence (P32298 whole entry, looked up): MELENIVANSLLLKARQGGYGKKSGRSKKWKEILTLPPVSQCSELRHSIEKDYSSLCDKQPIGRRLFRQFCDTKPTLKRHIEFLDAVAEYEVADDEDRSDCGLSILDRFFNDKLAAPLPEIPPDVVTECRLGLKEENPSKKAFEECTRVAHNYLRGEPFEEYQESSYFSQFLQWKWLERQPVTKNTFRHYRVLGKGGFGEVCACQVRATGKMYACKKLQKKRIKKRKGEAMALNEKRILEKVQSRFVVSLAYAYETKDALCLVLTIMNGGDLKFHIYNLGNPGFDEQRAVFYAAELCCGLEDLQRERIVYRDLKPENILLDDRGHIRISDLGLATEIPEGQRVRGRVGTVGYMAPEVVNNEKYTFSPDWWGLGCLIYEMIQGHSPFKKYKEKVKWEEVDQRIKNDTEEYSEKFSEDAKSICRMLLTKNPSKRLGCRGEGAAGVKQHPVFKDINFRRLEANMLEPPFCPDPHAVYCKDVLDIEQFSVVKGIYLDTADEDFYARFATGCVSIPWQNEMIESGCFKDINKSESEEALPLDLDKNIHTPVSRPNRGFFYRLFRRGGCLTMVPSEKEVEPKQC
Outline: (§2)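 Single-concentration profiling at 1 μM against a panel of 220 purified kinases, run as an outsourced SelectScreen kinase profiling service. Activity is expressed as percent inhibition.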

Compound	inhibition
COc1ccccc1N1CCN(c2ncnc3[nH]nc(Br)c23)CC1	16%
O=C(NCCCNc1nc(Nc2cccc(NC(=O)N3CCCC3)c2)ncc1I)c1cccs1	9%
Cc1n[nH]c2ccc(-c3cncc(OC[C@@H](N)Cc4c[nH]c5ccccc45)c3)cc12	72%

target: Dual specificity mitogen-activated protein kinase kinase 1 (Homo sapiens) (UniProt Q02750); experiment: Inhibition of MAP2K1 at 1 uM in presence of 100 uM ATP by Select Screen kinase assay relative to untreated control; outline: as §2
Sequence (Q02750 whole entry): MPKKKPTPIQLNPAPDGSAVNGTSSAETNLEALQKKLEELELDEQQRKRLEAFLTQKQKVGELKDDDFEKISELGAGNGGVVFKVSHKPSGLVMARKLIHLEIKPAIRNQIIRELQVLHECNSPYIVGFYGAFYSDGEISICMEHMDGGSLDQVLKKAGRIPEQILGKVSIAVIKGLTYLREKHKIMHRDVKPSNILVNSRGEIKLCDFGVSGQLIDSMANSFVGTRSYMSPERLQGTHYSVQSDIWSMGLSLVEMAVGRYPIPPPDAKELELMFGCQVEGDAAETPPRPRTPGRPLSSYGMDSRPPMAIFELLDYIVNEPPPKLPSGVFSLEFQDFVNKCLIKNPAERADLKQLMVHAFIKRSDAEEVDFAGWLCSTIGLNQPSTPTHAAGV

Compound	inhibition
COc1ccccc1N1CCN(c2ncnc3[nH]nc(Br)c23)CC1	12%
O=C(NCCCNc1nc(Nc2cccc(NC(=O)N3CCCC3)c2)ncc1I)c1cccs1	67%
Cc1n[nH]c2ccc(-c3cncc(OC[C@@H](N)Cc4c[nH]c5ccccc45)c3)cc12	42%

target: NT-3 growth factor receptor (Homo sapiens) (UniProt Q16288); experiment: Inhibition of NTRK3 at 1 uM in presence of 10 uM ATP by Select Screen kinase assay relative to untreated control
Sequence (Q16288 32-839 limits assumed): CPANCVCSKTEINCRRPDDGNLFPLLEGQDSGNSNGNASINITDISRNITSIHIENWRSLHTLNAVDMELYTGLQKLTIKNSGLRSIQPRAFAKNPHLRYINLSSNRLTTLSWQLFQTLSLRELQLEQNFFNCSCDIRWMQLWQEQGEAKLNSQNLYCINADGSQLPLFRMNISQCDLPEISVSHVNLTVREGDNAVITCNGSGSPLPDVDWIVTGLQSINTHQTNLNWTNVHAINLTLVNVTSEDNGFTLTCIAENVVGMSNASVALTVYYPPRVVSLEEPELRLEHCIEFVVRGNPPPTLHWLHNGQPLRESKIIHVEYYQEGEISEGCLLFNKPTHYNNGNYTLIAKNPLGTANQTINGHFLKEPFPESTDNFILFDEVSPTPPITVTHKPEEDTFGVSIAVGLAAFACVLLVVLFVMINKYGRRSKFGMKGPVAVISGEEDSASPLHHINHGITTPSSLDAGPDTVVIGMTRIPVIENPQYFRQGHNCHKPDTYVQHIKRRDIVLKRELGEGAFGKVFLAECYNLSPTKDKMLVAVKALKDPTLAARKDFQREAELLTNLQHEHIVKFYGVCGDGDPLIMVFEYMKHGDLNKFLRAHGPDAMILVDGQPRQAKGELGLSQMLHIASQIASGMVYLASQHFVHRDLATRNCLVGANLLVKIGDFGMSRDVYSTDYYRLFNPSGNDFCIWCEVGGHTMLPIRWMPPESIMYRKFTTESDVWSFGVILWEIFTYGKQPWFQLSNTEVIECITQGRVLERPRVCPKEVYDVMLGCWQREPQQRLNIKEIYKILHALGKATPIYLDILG
Outline: (§3)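 Commercial SelectScreen profiling panel of 220 purified kinases. Each kinase was tested at a single inhibitor concentration of 1 μM, and activity was expressed as percent inhibition.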

Compound	inhibition
COc1ccccc1N1CCN(c2ncnc3[nH]nc(Br)c23)CC1	37%
O=C(NCCCNc1nc(Nc2cccc(NC(=O)N3CCCC3)c2)ncc1I)c1cccs1	80%
Cc1n[nH]c2ccc(-c3cncc(OC[C@@H](N)Cc4c[nH]c5ccccc45)c3)cc12	28%

target: T2, Phosphorylase b kinase gamma catalytic chain, liver/testis isoform (Homo sapiens) (UniProt P15735); experiment: Inhibition of PHKG2 at 1 uM in presence of 10 uM ATP by Select Screen kinase assay relative to untreated control; outline: as §3
T2 sequence (whole entry): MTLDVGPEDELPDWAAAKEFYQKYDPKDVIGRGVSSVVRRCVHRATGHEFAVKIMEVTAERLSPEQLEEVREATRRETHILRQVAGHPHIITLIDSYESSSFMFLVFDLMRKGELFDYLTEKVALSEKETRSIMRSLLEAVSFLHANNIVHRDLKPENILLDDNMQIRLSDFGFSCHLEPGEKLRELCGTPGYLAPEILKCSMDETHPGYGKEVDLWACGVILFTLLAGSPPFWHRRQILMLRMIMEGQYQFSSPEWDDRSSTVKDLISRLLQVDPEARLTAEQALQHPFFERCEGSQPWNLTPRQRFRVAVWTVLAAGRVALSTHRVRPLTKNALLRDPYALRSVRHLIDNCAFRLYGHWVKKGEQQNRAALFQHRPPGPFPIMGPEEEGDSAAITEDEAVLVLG

Compound	inhibition
COc1ccccc1N1CCN(c2ncnc3[nH]nc(Br)c23)CC1	4%
O=C(NCCCNc1nc(Nc2cccc(NC(=O)N3CCCC3)c2)ncc1I)c1cccs1	28%
Cc1n[nH]c2ccc(-c3cncc(OC[C@@H](N)Cc4c[nH]c5ccccc45)c3)cc12	11%

target: T3, Megakaryocyte-associated tyrosine-protein kinase (Homo sapiens) (UniProt P42679); experiment: Inhibition of MATK at 1 uM in presence of 10 uM ATP by Select Screen kinase assay relative to untreated control; outline: as §2
T3 sequence (whole entry): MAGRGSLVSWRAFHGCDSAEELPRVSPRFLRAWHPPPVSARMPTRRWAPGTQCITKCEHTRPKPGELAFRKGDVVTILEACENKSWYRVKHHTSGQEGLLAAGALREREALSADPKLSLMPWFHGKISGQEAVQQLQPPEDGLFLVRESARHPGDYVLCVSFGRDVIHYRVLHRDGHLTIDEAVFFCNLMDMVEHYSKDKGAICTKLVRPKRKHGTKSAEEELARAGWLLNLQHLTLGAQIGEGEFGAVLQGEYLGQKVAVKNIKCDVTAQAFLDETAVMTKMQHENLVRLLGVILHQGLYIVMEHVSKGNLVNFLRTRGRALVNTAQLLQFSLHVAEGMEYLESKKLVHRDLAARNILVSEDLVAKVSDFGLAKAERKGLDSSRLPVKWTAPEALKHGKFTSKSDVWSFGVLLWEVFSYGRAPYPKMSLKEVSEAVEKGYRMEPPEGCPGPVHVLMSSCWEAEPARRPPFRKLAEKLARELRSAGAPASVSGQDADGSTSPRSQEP

Compound	inhibition
COc1ccccc1N1CCN(c2ncnc3[nH]nc(Br)c23)CC1	-1%
O=C(NCCCNc1nc(Nc2cccc(NC(=O)N3CCCC3)c2)ncc1I)c1cccs1	3%
Cc1n[nH]c2ccc(-c3cncc(OC[C@@H](N)Cc4c[nH]c5ccccc45)c3)cc12	-10%
